Measurements taken from ChEMBL document CHEMBL4665743, “Labdane-Type Diterpenes from the Aerial Parts of Rydingia persica: Their Absolute Configurations and Protective Effects on LPS-Induced Inflammation in Keratinocytes” (2020).

Experiments:
Assay type in all cases: functional
[1] = tested on: HaCaT; experiment: Anti-inflammatory activity in human HaCaT cells assessed as inhibition of LPS-induced nitrotyrosine production at 12.5 uM after 24 hrs by FACS analysis relative to LPS alone
Procedure, shortened: (§1)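 Cells were HaCaT seeded at 5 × 10^3 cells/well and pretreated with compound 1 h, then exposed to LPS (5 μg/mL) for 24 h. They were collected, PBS-washed, fixed 20 min and permeabilized 30 min, then stained 1 h with anti-nitrotyrosine antibody plus fluorescent secondary. Fluorescence was read by flow cytometry and expressed as % inhibition vs LPS alone. Mean ± SEM, n = 3.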

[2] = tested on: HaCaT; experiment: Anti-inflammatory activity in human HaCaT cells assessed as inhibition of LPS-induced occluding expression at 25 uM after 24 hrs by FACS analysis (rvb = 30.17 +/- 5.98)
[3] = tested on: HaCaT; experiment: Anti-inflammatory activity in human HaCaT cells assessed as inhibition of LPS-induced TNF-alpha production at 25 uM after 24 hrs by ELISA relative to LPS alone
Procedure, shortened: (§2)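 HaCaT keratinocytes (DMEM, 4 g/L glucose, 10% FBS, 1% pen-strep) seeded 5 × 10^3 cells/well and allowed to adhere 24 h. Compounds added for 1 h alone, then with E. coli LPS (5 μg/mL) for 24 h. IL-6 or TNF-α measured in supernatants by ELISA (pg/mL) and expressed as % inhibition vs LPS alone. Indomethacin 10 μM served as reference. Mean ± SEM, n = 3.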

[4] = tested on: HaCaT; experiment: Anti-inflammatory activity in human HaCaT cells assessed as inhibition of LPS-induced occluding expression at 50 uM after 24 hrs by FACS analysis (rvb = 30.17 +/- 5.98)
[5] = tested on: HaCaT; experiment: Anti-inflammatory activity in human HaCaT cells assessed as inhibition of LPS-induced IL-6 production at 50 uM after 24 hrs by ELISA relative to LPS alone; procedure, shortened: as §2
[6] = tested on: HaCaT; experiment: Anti-inflammatory activity in human HaCaT cells assessed as inhibition of LPS-induced nitrotyrosine production at 25 uM after 24 hrs by FACS analysis relative to LPS alone; procedure, shortened: as §1
[7] = tested on: HaCaT; experiment: Anti-inflammatory activity in human HaCaT cells assessed as inhibition of LPS-induced TNF-alpha production at 50 uM after 24 hrs by ELISA relative to LPS alone; procedure, shortened: as §2
[8] = tested on: HaCaT; experiment: Anti-inflammatory activity in human HaCaT cells assessed as inhibition of LPS-induced IL-6 production at 12.5 uM after 24 hrs by ELISA relative to LPS alone; procedure, shortened: as §2
[9] = tested on: HaCaT; experiment: Anti-inflammatory activity in human HaCaT cells assessed as inhibition of LPS-induced occluding expression at 12.5 uM after 24 hrs by FACS analysis (rvb = 30.17 +/- 5.98)
[10] = tested on: HaCaT; experiment: Anti-inflammatory activity in human HaCaT cells assessed as inhibition of LPS-induced TNF-alpha production at 12.5 uM after 24 hrs by ELISA relative to LPS alone; procedure, shortened: as §2
[11] = tested on: HaCaT; experiment: Anti-inflammatory activity in human HaCaT cells assessed as inhibition of LPS-induced nitrotyrosine production at 50 uM after 24 hrs by FACS analysis relative to LPS alone; procedure, shortened: as §1
[12] = tested on: HaCaT; experiment: Anti-inflammatory activity in human HaCaT cells assessed as inhibition of LPS-induced IL-6 production at 25 uM after 24 hrs by ELISA relative to LPS alone; procedure, shortened: as §2
[13] = tested on: HaCaT; experiment: Anti-inflammatory activity in human HaCaT cells assessed as inhibition of LPS-induced claudin-1 expression at 12.5 uM after 24 hrs by FACS analysis (rvb = 31.19 +/- 0.77)
[14] = tested on: HaCaT; experiment: Anti-inflammatory activity in human HaCaT cells assessed as inhibition of LPS-induced claudin-1 expression at 25 uM after 24 hrs by FACS analysis (rvb = 31.19 +/- 0.77)
[15] = tested on: HaCaT; experiment: Anti-inflammatory activity in human HaCaT cells assessed as inhibition of LPS-induced claudin-1 expression at 50 uM after 24 hrs by FACS analysis (rvb = 31.19 +/- 0.77)
[16] = tested on: HaCaT; experiment: Anti-inflammatory activity in human HaCaT cells assessed as inhibition of LPS-induced TNF-alpha production at 10 uM after 24 hrs by ELISA relative to LPS alone; procedure, shortened: as §2
[17] = tested on: HaCaT; experiment: Anti-inflammatory activity in human HaCaT cells assessed as inhibition of LPS-induced IL-6 production at 10 uM after 24 hrs by ELISA relative to LPS alone; procedure, shortened: as §2

| SMILES | inhibition at 12.5 µM [1] [%] | Flu intensity [2] | inhibition at 25 µM [3] [%] | Flu intensity [4] | inhibition at 50 µM [5] [%] | inhibition at 25 µM [6] [%] | inhibition at 50 µM [7] [%] | inhibition at 12.5 µM [8] [%] | Flu intensity [9] | inhibition at 12.5 µM [10] [%] | inhibition at 50 µM [11] [%] | inhibition at 25 µM [12] [%] | Flu intensity [13] | Flu intensity [14] | Flu intensity [15] | inhibition at 10 µM [16] [%] | inhibition at 10 µM [17] [%] |
| --- | --- | --- | --- | --- | --- | --- | --- | --- | --- | --- | --- | --- | --- | --- | --- | --- | --- |
| CC(=O)O[C@@H]1CC[C@@]2(C)[C@@H](C(=O)[C@H](O)[C@@H](C)[C@]2(O)CCc2ccoc2)C1(C)C | 9 | 16.06 | 62 | 22.88 | 80.5 | 42.7 | 68 | 73.5 | 10.89 | 15.6 | 56.3 | 77 | 14.96 | 16.35 | 26.08 | – | – |
| CO[C@@H]1C[C@]2(CC[C@@]3(O2)[C@H](C)C(=O)C[C@H]2C(C)(C)[C@H](O)CC[C@@]23C)CO1 | 0 | 18.59 | 62.5 | 24.77 | 76.5 | 21 | 68 | 63 | 8.82 | 44 | 39.3 | 71.5 | 13.55 | 22.52 | 33.58 | – | – |
| CO[C@H]1C[C@]2(CC[C@@]3(O2)[C@H](C)C(=O)[C@@H](O)[C@H]2C(C)(C)[C@H](O)CC[C@@]23C)CO1 | 0 | 23.48 | 55 | 35.8 | 78 | 15 | 65 | 38.5 | 18.89 | 44 | 38 | 68.5 | 14.39 | 22.27 | 31.45 | – | – |
| COc1ccc2c(c1)c(CC(=O)O)c(C)n2C(=O)c1ccc(Cl)cc1 [INDOMETHACIN] | – | – | – | – | – | – | – | – | – | – | – | – | – | – | – | 77 | 88.5 |
| CC1=C(CCc2ccoc2)[C@@]2(C)CC[C@@H](O)C(C)(C)[C@@H]2[C@H](O)C1=O | 5 | 21.1 | 68 | 31.92 | 81 | 40 | 68 | 65.5 | 18.52 | 39.5 | 56 | 69 | 12.24 | 23.72 | 34.97 | – | – |
| COC1C=C(CCC2=C(C)C(=O)C[C@H]3C(C)(C)[C@H](O)CC[C@]23C)C(=O)O1 (some centres not stated) | 0.5 | 22.64 | 68 | 34.73 | 74.5 | 29.5 | 72 | 65.5 | 18.46 | 52 | 59.3 | 74 | 16.74 | 20.46 | 27.21 | – | – |
| CC1=C(CCC2=CC(O)OC2=O)[C@@]2(C)CC[C@@H](O)C(C)(C)[C@@H]2CC1=O (some centres not stated) | 30 | 13.83 | 70.5 | 25.71 | 76 | 37 | 73.5 | 56 | 10.27 | 68 | 58.7 | 70.5 | 5.01 | 13.14 | 22.83 | – | – |
| CC(=O)OC[C@@]1(C)[C@H](O)CC[C@]2(C)C(CCc3ccoc3)=C(C)C(=O)C[C@@H]12 | 0 | 19.18 | 25 | 31.34 | 73.5 | 44 | 44 | 66.5 | 13.27 | 0 | 58.3 | 67 | 6.86 | 14.18 | 17.12 | – | – |
| CO[C@@H]1C[C@@]2(CC[C@@]3(O2)[C@H](C)C(=O)C[C@H]2C(C)(C)[C@H](O)CC[C@@]23C)C(=O)O1 | 14.3 | 18.73 | 50.5 | 25.11 | 76.5 | 40 | 56.5 | 75 | 9.09 | 41.5 | 57.5 | 75.5 | 8.09 | 24.86 | 32.36 | – | – |
| CC(=O)OC[C@@]1(C)[C@H](O)CC[C@]2(C)C(CCC3=CC(O)OC3=O)=C(C)C(=O)C[C@@H]12 (some centres not stated) | 3.67 | 21.77 | 47.5 | 32.25 | 73.5 | 43 | 56.5 | 44.5 | 12.54 | 35 | 61.7 | 49.5 | 14.41 | 20.73 | 34.13 | – | – |
| C[C@@H]1C(=O)C[C@H]2C(C)(C)[C@H](O)CC[C@]2(C)[C@@]1(O)CCc1ccoc1 | 6.33 | 24.34 | 62.5 | 32.27 | 69.5 | 30.5 | 65 | 48 | 17.8 | 37 | 46.3 | 64.5 | 19.29 | 30.04 | 36.5 | – | – |
